ChEMBL document CHEMBL1137637, “Quinuclidine derivatives as potential antiparasitics” (Antimicrob Agents Chemother, 2007)
Values after ≈ are worked out from the molar mass of the structure shown.

Experiments:
Leishmania donovani = assay: Antileishmanial activity against Leishmania donovani MHOM/ET/67/L82 axenic amastigotes after 72 hrs by resazurin assay; assay type: functional, organism-based; settings: MHOM/ET/67/L82, 72 h
Method in brief: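 L. donovani MHOM/ET/67/L82 amastigotes grown axenically at 37°C in synthetic minimal medium at pH 5.4 with 10% heat-inactivated FBS under 5% CO2. 1 × 10⁵ amastigotes per well with seven threefold dilutions, 30 to 0.041 μg/ml. After 72 h, resazurin added for 2–4 h more. Fluorescence read at ex 536/em 588 nm. IC50 taken from sigmoidal curve. Run in duplicate, with an independent repeat for actives.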

Leishmania amazonensis [1] = assay: Inhibition of sterol biosynthesis in Leishmania mexicana amazonensis promastigotes assessed as reduction in endogenous cholesta-7,24-dien-3beta-ol level at 10 uM after 96 hrs by gas-liquid chromatography; assay type: functional; parameters: scale not given: the % may be the effect or the level left
Method in brief: (§1)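 L. mexicana promastigotes exposed to compound for 96 h. Total lipids extracted and neutral sterols separated from polar lipids by silicic acid column chromatography. Sterols analysed by TLC and by quantitative capillary gas-liquid chromatography with mass spectrometry. Composition expressed as mass % of free sterols, compared with untreated control.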

Plasmodium falciparum = assay: Antiplasmodial activity after 48 hrs against chloroquine and pyrimethamine-resistant Plasmodium falciparum K1 in human erythrocytes by [3H]hypoxanthine uptake; assay type: functional, organism-based
Method in brief: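 P. falciparum K1 in human red cells in RPMI 1640 with 5% Albumax, exposed to serial drug dilutions. Incubated 48 h at 37°C under reduced oxygen, then 0.5 μCi [³H]hypoxanthine per well for 24 h more. Cells harvested onto glass-fibre filters and counted by scintillation. Result expressed as % of untreated control, with IC50 from sigmoidal curve. Duplicate, plus an independent repeat for actives.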

Leishmania amazonensis [2] = assay: Inhibition of sterol biosynthesis in Leishmania mexicana amazonensis promastigotes assessed as reduction in endogenous episterol level at 10 uM after 96 hrs by gas-liquid chromatography; assay type: functional; parameters: scale not given: the % may be the effect or the level left; method in brief: as §1
Leishmania amazonensis [3] = assay: Inhibition of sterol biosynthesis in Leishmania mexicana amazonensis promastigotes assessed as reduction in endogenous 5-dehydro episterol level at 10 uM after 96 hrs by gas-liquid chromatography; assay type: functional; parameters: scale not given: the % may be the effect or the level left; method in brief: as §1
[4] = molecular target: T1, Farnesyltransferase, putative (Leishmania major, UniProt Q4Q5W4); assay: Inhibition of Leishmania major recombinant squalene synthase expressed in Escherichia coli by liquid scintillation counter
T1 sequence (Q4Q5W4 whole entry): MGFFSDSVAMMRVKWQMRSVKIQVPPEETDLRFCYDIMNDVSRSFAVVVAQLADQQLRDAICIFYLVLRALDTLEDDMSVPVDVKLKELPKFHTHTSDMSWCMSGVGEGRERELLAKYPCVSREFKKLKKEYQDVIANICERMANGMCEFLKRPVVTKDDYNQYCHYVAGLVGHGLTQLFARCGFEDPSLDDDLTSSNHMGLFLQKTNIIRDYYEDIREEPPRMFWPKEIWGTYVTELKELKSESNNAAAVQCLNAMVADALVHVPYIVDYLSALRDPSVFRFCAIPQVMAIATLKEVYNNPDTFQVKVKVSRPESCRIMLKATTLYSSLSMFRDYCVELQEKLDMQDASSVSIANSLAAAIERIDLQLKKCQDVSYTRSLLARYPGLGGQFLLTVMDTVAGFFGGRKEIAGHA
Method in brief: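 Soluble E. coli extract expressing L. major SQS truncated by 16 N-terminal and 40 C-terminal residues. Buffer: 50 mM phosphate pH 7.4, 20 mM MgCl2, 5 mM CHAPS, 1% Tween 80, 10 mM DTT, BSA, 0.25 mM NADPH, and a glucose-6-phosphate/G6PDH regenerating system. Substrate 0.5 μM radiolabelled farnesyl pyrophosphate. Squalene band counted by scintillation. IC50 from hyperbolic plot of five concentrations in duplicate, usually run twice.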

Squalene synthase = molecular target: T2, Squalene synthase (Homo sapiens, UniProt P37268); assay: Inhibition of human recombinant squalene synthase expressed in Escherichia coli BL21(DE3 pLysS) up to 1 uM by liquid scintillation counter
T2 sequence (P37268 whole entry): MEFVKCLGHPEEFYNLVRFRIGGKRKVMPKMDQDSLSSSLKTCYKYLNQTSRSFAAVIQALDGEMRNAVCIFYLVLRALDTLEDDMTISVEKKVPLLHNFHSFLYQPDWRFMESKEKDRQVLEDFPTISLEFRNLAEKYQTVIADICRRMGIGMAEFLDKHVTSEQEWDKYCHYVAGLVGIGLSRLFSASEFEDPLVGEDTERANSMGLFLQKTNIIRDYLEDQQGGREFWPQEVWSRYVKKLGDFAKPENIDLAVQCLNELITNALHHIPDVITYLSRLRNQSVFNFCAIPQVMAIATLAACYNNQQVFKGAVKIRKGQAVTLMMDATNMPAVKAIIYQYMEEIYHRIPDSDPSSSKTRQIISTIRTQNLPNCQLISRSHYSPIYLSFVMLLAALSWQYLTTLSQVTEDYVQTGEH
Method in brief: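 Human SQS in extracts of E. coli BL21(DE3 pLysS) carrying pHSS16, assayed under the same conditions as the L. major enzyme. Buffer: phosphate pH 7.4, MgCl2, CHAPS, Tween 80, DTT, BSA, and NADPH with a regenerating system. Substrate 0.5 μM radiolabelled farnesyl pyrophosphate. Squalene band radioactivity counted by scintillation.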

Trypanosoma cruzi = assay: Antitrypanosomal activity against trypomastigotes of Trypanosoma cruzi Tulahuen C2C4 containing lacZ gene in rat L6 cells after 4 days by chlorophenol red-beta-D-galactopyranoside/Nonidet assay; assay type: functional, organism-based; settings: Tulahuen C2C4, L6, 96 h
Method in brief: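 L-6 rat myoblasts seeded at 2,000 cells/well in RPMI 1640 with 10% FBS and 2 mM L-glutamine. After 24 h, 5,000 T. cruzi Tulahuen C2C4 lacZ trypomastigotes added with serial drug dilution. Incubated at 37°C in 5% CO2 for 4 days. CPRG/Nonidet substrate added and colour read at 540 nm after 2–4 h. IC50 from sigmoidal curve. Duplicate determinations.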

Leishmania amazonensis [5] = assay: Inhibition of sterol biosynthesis in Leishmania mexicana amazonensis promastigotes assessed as reduction in exogenous cholesterol level at 10 uM after 96 hrs by gas-liquid chromatography; assay type: functional; parameters: scale not given: the % may be the effect or the level left; method in brief: as §1
L6 = assay: Cytotoxicity against rat L6 cells after 72 hrs by resazurin assay; assay type: cell-based; settings: L6, 72 h
Method in brief: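 L-6 cells seeded at 4 × 10⁴ cells/ml in RPMI 1640 with 10% FBS and 2 mM L-glutamine. After 24 h, medium replaced with serial drug dilution and incubated for 72 h at 37°C in 5% CO2. Resazurin added for 2–4 h, fluorescence read at ex 536/em 588 nm. IC50 from sigmoidal curve. Duplicate, with an independent repeat for actives.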

[6] = tested on: Trypanosoma brucei rhodesiense; assay: Trypanocidal activity against Trypanosoma brucei rhodesiense STIB 900 bloodstream form after 72 hrs by resazurin assay; assay type: functional, organism-based; settings: STIB 900, 72 h
Method in brief: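 T. b. rhodesiense STIB 900 bloodstream forms in MEM with 2-mercaptoethanol and 15% heat-inactivated horse serum, with serial drug dilutions. Incubated 72 h at 37°C in 5% CO2. Resazurin added for 2–4 h more, fluorescence read at ex 536/em 588 nm. IC50 from sigmoidal curve. Duplicate, with an independent repeat for actives.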

Leishmania amazonensis [7] = assay: Inhibition of sterol biosynthesis in Leishmania mexicana amazonensis promastigotes assessed as reduction in endogenous cholesta-5,7,24-trien-3beta-ol level at 10 uM after 96 hrs by gas-liquid chromatography; assay type: functional; parameters: scale not given: the % may be the effect or the level left; method in brief: as §1
Leishmania amazonensis [8] = assay: Antileishmanial activity against Leishmania mexicana amazonensis promastigotes by trypan blue exclusion method; assay type: functional, organism-based
Method in brief: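 L. mexicana amazonensis promastigotes cultured in liver infusion-tryptose medium with lactalbumin and 10% FCS at 26°C, unagitated. Cultures started at 2 × 10⁶ cells/ml and drug added at 0.5–1 × 10⁷ cells/ml. Density counted by electronic particle counter and hemocytometer. Viability by trypan blue exclusion. Triplicate growth experiments.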

Leishmania amazonensis [9] = assay: Inhibition of sterol biosynthesis in Leishmania mexicana amazonensis promastigotes assessed as reduction in endogenous 5-dehydro episterol level at 3 uM after 96 hrs by gas-liquid chromatography; assay type: functional; parameters: scale not given: the % may be the effect or the level left; method in brief: as §1
Leishmania amazonensis [10] = assay: Inhibition of sterol biosynthesis in Leishmania mexicana amazonensis promastigotes assessed as reduction in exogenous cholesterol level at 3 uM after 96 hrs by gas-liquid chromatography; assay type: functional; parameters: scale not given: the % may be the effect or the level left; method in brief: as §1

SMILES | IC50 (Leishmania donovani) [µM] | Activity (Leishmania amazonensis [1]) [%] | IC50 (Plasmodium falciparum) [µM] | Activity (Leishmania amazonensis [2]) [%] | Activity (Leishmania amazonensis [3]) [%] | IC50 [4] [µM] | IC50 (Squalene synthase) | IC50 (Trypanosoma cruzi) [µM] | Activity (Leishmania amazonensis [5]) [%] | IC50 (L6) [µM] | IC50 [6] [µM] | Activity (Leishmania amazonensis [7]) [%] | MIC (Leishmania amazonensis [8]) [µM] | IC50 (Leishmania amazonensis [8]) [µM] | Activity (Leishmania amazonensis [9]) [%] | Activity (Leishmania amazonensis [10]) [%]
C(=C1CN2CCC1CC2)c1ccc(C2OCCO2)cc1 | 38.6 | 6.7 | 14.2 | 11.7 | 54.9 | > 1 | Not Active | > 111 | 14.1 | 212 | 12.5 | 12.7 | > 10 |  |  | 
OC[C@@H]1CC2CCN1C[C@@H]2C#Cc1ccccc1 (stereo partly specified) | > 124 | 3.9 | 3.3 | 13.2 | 63 | > 1 |  | 8.2 | 17.9 | 74.5 | 12.8 | 2 | > 10 |  |  | 
CCOC(=O)Cc1ccc(C#C[C@H]2CN3CCC2C[C@@H]3CO)cc1 (stereo partly specified) | 14.6 | 3.3 | 5.2 | 8.4 | 73.4 | > 1 |  | 22.9 | 14.6 | 156 | 32.3 | 3.6 | > 10 |  |  | 
OC[C@H]1CC2CCN1C[C@@H]2C#Cc1ccccc1 (stereo partly specified) | > 124 | 2.7 | 6.5 | 11.8 | 69.6 | > 1 |  | 25.6 | 13.1 | 166 | 14.5 | 2.8 | 10 (≈ 2.41 µg/mL) |  |  | 
CCOC(=O)Cc1ccc(C#C[C@H]2CN3CCC2C[C@H]3CO)cc1 (stereo partly specified) | > 92 | 11.8 | 5 | 10.8 | 41.5 | > 1 |  | 50 | 25.2 | 155 | 64.7 | 10.7 |  | > 10 |  | 
OC[C@@H]1CC2CCN1C[C@@H]2C#Cc1cnc2ccccc2c1 (stereo partly specified) | 80 | 12.3 | 1.7 | 13.7 | 40.6 | > 1 |  | 19.1 | 27.5 | 169 | 7.1 | 5.9 | > 10 |  |  | 
C(=C1/CN2CCC1CC2)/c1ccccc1 | > 151 | 2.8 | 0.8 | 12.2 | 70.7 | > 1 | Not Active | > 151 | 10.6 | 382 | 16 | 3.7 | > 10 |  |  | 
O=Cc1ccc(/C=C2\CN3CCC2CC3)cc1 | > 132 | 4.6 | > 22 | 8.2 | 62 | > 1 | Not Active | > 132 | 11.2 | > 396 | 13.1 | 14 | > 10 |  |  | 
CCOC(=O)c1ccc(C#C[C@H]2CN3CCC2C[C@H]3CO)cc1 (stereo partly specified) | 10.2 | 3.3 | 0.6 | 4.1 | 50.3 | > 1 |  | 19.4 | 18.7 | 37.6 | 1.7 | 23.6 | > 10 |  |  | 
C(=C1\CN2CCC1CC2)/c1ccc(C2OCCO2)cc1 | 77.7 |  | 10 |  | 57.9 | > 1 | Not Active | 30.2 | 42.1 | 239 | 10.3 |  | 10 (≈ 2.71 µg/mL) |  |  | 
c1ccc(CC2CN3CCC2CC3)cc1 (stereo unspecified) | > 149 | 2.9 | 5.4 | 51.3 | 2.8 | > 1 | Not Active | 130 | 14.9 | > 447 | 60.6 | 23.2 | > 10 |  |  | 
C(=C1/CN2CCC1CC2)/c1ccc(C2OCCO2)cc1 | 82.1 |  | 12.3 | 14.2 | 16.1 | > 1 | Not Active | 46 | 25.4 | 136 | 5.5 | 18.5 | > 10 |  |  | 
C(=C1/CN2CCC1CC2)/c1ccc2ccccc2c1 | 88.2 |  | 0.9 |  |  | > 1 | Not Active | 2.8 |  | 25.6 | 0.5 |  | 3 (≈ 0.748 µg/mL) |  | 42.2 | 57.8
